Our source for the Ratio and ED50 values is ChEMBL document CHEMBL1127789, “Synthesis, NMDA receptor antagonist activity, and anticonvulsant action of 1-aminocyclobutanecarboxylic acid derivatives” (1994).

Calls of active or inactive are those of the source. The rule behind the calls is not given here.

Test [1] is described as follows: Equipotent molar ratio relative to D-AP5 (1.0) on neonatal rat motoneurones. Format: functional.
For the next test, the system named is Mus musculus. Put plainly: (§1) Tested for anticonvulsant activity following intracerebroventricular administration against sound-induced clonic convulsions in DBA/2 mice. Format: functional. The method, boiled down: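 Intracerebroventricular dosing in DBA/2 mice at several doses, 7–11 mice per drug. Mice were exposed to sound, and protection against clonic (audiogenic) seizures was scored. Values were derived from dose–response data with 95% confidence limits. Overt behaviour (ataxia) and rectal temperature were also monitored.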

Test [2] can be described thus: as §1. Format: functional, Mus musculus. The method, boiled down:
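Intracerebroventricular injection in DBA/2 mice, 7–11 mice per compound, several doses per compound. Read-out is protection against sound-induced (audiogenic) clonic seizures. Values carry 95% confidence limits. Overt behaviour (ataxia) and rectal temperature were also noted.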

A short description of test [3]: Equipotent molar ratio relative to D-AP5 (1.0) on neonatal rat motoneurones. Format: functional. The method, boiled down:
(§2)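 Isolated neonatal rat spinal cord in vitro, recording from motoneurones. Antagonist potency is given as an equipotent molar ratio against D-AP5, with D-AP5 set to 1.0.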

The nature of test [4]: Equipotent molar ratio relative to D-AP5 (1.0) on neonatal rat motoneurones.; inactive. Format: functional. The method, boiled down:
as §2

Regarding `N[C@]1(C(=O)O)C[C@H](CCP(=O)(O)O)C1`, the Ratio in test [1] was found to be 0.32.

For `N[C@]1(C(=O)O)C[C@@H](CCP(=O)(O)O)C1`, in test [1], the Ratio is reported as 1.1.

Consider `N[C@]1(C(=O)O)C[C@H](C(=O)CP(=O)(O)O)C1`, for which, in test [1], the Ratio turned out to be 0.33.

On to `NC1(C(=O)O)CC([C@@H](O)CP(=O)(O)O)C1` (some centres undefined), for which the Ratio in test [1] is listed as 0.39.

Regarding `N[C@]1(C(=O)O)C[C@](C(=O)O)(C2CC2C(=O)O)C1` (some centres undefined), in test [1], the Ratio is 0.28. Also, the ED50 came to 0.089 µg in the test on Mus musculus and 0.36 nmol in test [2].

Regarding `N[C@]1(C(=O)O)C[C@H](CCC(=O)O)C1`, the Ratio in test [3] worked out at 1.8.

Consider `N[C@]1(C(=O)O)C[C@@H](C(=O)CP(=O)(O)O)C1`, for which the Ratio in test [1] is recorded as 4.2.

As to `N[C@]1(C(=O)O)C[C@@](C(=O)O)(C2CC2C(=O)O)C1` (some centres undefined), in test [4], the Ratio result was “inactive”.

In the case of `N[C@@H](CCCP(=O)(O)O)C(=O)O`, the Ratio in test [3] stood at 1.

`NC1(C(=O)O)CC([C@H](O)CP(=O)(O)O)C1` (some centres undefined): in test [1], the Ratio was 1.

In the case of `O=C(O)C1CN(CCCP(=O)(O)O)CCN1` (racemic), the Ratio in test [1] came out at 0.2.

With `N[C@]1(C(=O)O)C[C@@H](CCC(=O)O)C1`, the Ratio in test [3] was found to be 7.9.
